Test results: the array DNA melting data of Ke et al. (doi:10.1101/2024.01.08.574731)

What was measured:
[1] = folding enthalpy; higher = less favourable; fluorescence melt of hairpins on a sequencing array, two-state fit; conditions: sodium 0.088 M
Outline: (§1)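 Hairpins were imaged by Cy3 fluorescence on a sequenced MiSeq flow cell with annealed Cy3 and quencher oligos, in 50 mM Na-HEPES pH 8.0, 25 mM NaCl, in 2.5 °C steps up to 60 °C. Bootstrapped two-state fits of normalised signals gave melting temperature and folding enthalpy. Four replicates were combined by inverse variance, and fitted temperatures were raised by 9.35 °C to match UV melts.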

[2] = melting temperature; fluorescence melt of hairpins on a sequencing array, two-state fit, raised by 9.35 °C to match UV melts; conditions: sodium 0.088 M
Outline: as §1

Row | Sequence | folding enthalpy [1] [kcal/mol] | Tm [2] [°C]
1 | GCACCCGAAAGGGGTTGC ((((((....)))..))) | -15.4 | 52.3
2 | GATCGACCACTCGATC ((((((....)))))) | -38.1 | 50.5
3 | GCTCTTCCGAAAGGAAGC (((..(((....)))))) | -9 | 37.2
4 | GGCGGTCGAAAGACGCC (((.(((....)))))) | -28.6 | 67.3
5 | GGTGGTGGAAACGTCACC ((((..(....)..)))) | -23.4 | 44.5
6 | GATCTCTCAGAGATC ((((((...)))))) | -33.8 | 54.2
7 | GAACCACGAAAGTGATTC (((.(((....))).))) | -23.9 | 43.7
8 | GGGAGTGGAAACACCCCC (((.(((....))).))) | -19 | 49.2
9 | GATCCCAAAAGGGATC ((((((....)))))) | -27.9 | 59.3
10 | GTGATACGAAAGTAACAC (((.(((....))).))) | -34.1 | 47.6
11 | GCTTGTTCGAAAGAAAGC (((..(((....)))))) | -16.2 | 26.5
12 | GAGCCCGAAAGGGTACTC ((((((....)))..))) | -13.1 | 43.1
13 | GCTAAGCGAAAGCGTGGC ((.(.((....)).).)) | -16.1 | 57.1
14 | GGTAAGGGAAACCTTGCC ((.((((....)))).)) | -29.6 | 48.3
15 | GACGCGGGAAACCACGTC ((((.((....)).)))) | -40.9 | 52.1
16 | GATCCAACGTGGATC ((((((...)))))) | -31.9 | 49.2
17 | GTGTCCGGAAACGGGCAC (((.(((....))).))) | -32.4 | 62.4
18 | GGGTCACCGAAAGGTCCC (((..(((....)))))) | -17.1 | 38.9
19 | GTGAGTCGAAAGACGCAC (((.(((....))).))) | -34.4 | 60
20 | CATTGGAAACAATG (((((....))))) | -22.2 | 42.3
21 | GATCCAAGACTGGATC ((((((....)))))) | -28.2 | 47.4
22 | GGTTTACGAAAGTACACC (((.(((....))).))) | -28.3 | 45.2
23 | GCCTCCGAAAGGATAGGC ((((((....)))..))) | -37.1 | 53.2

Row | Sequence | folding enthalpy [1] [kcal/mol] | Tm [2] [°C]
24 | CGGTCGCGGAAACGCCCG (((..(((....)))))) | -20.9 | 47.1
25 | CGATGCGGAAACGCTCG (((.(((....)))))) | -28.4 | 50
26 | GCGCGAGGAAACCCGCGC (((((.(....).))))) | -33.8 | 69.1
27 | GAGAGTGGAAACACTTTC ((.((((....)))).)) | -19.4 | 37.6
28 | GATCGTCCACACGATC ((((((....)))))) | -34.7 | 53.9
29 | CGAGTCGGAAACGAATCG (((.(((....))).))) | -39.9 | 52.2
30 | AACAAGAAATTGTT (((((....))))) | -7.18 | 23.3
31 | GATCCTGTCCAGGATC ((((((....)))))) | -48.3 | 58.1
32 | GATCAACTATTTGATC ((((((....)))))) | -31.5 | 42.4
33 | GCCACCGAAAGGTTCGGC ((((((....)))..))) | -16.8 | 46.5
34 | GGTCCAGGAAACTAGACC ((((.((....)).)))) | -29.7 | 35.7
35 | GGACCCGAAAGGGGTTCC ((((((....)))..))) | -15 | 48.3
36 | GCTATCGAAAGATATAGC ((((((....)))..))) | -25.1 | 36.1
37 | GCACTGACGAAAGTCTGC (((..(((....)))))) | -14.3 | 38.1
38 | GGAAGACGAAAGTCATCC (((.(((....))).))) | -26 | 48.7
39 | GATCAAAGCTTGATC ((((((...)))))) | -28.1 | 40.1
40 | GATCATAGTAATGATC ((((((....)))))) | -37.2 | 47.3
41 | GTAATCTCGAAAGAGTAC (((..(((....)))))) | -10.9 | 26.7
42 | GATCTGGAGGCAGATC ((((((....)))))) | -31.1 | 48.1
43 | GCCTAAGAAATTAGGC ((((((....)))))) | -28.8 | 52.5
44 | GTTAACGAAAGTTAAC ((((((....)))))) | -28.9 | 56
45 | GATTACCGAAAGGTCATC (((.(((....))).))) | -28.8 | 38.2
46 | GTCGCCGAAAGGCACGAC ((((((....)))..))) | -15.6 | 48.4

Row | Sequence | folding enthalpy [1] [kcal/mol] | Tm [2] [°C]
47 | CAGTCGAAAGACTG (((((....))))) | -27.2 | 61.4
48 | GCTCAGCGAAAGCCCAGC (((..((....))..))) | -12.1 | 37.2
49 | GGGCGTGGAAACACACCC (((.(((....))).))) | -40.7 | 51.8
50 | GATCCAAGCGTGGATC ((((((....)))))) | -35.7 | 50.6
51 | GGCATGGGAAACCACGCC (((.(((....))).))) | -35.2 | 49.4
52 | GTGTAGCGAAAGCTGCAC (((.(((....))).))) | -36.6 | 63.9
53 | GATCGCGTGGGCGATC ((((((....)))))) | -30.8 | 68.2
54 | GCCCATGGAAACATGGAC (.(((((....))))).) | -15.1 | 46.7
55 | GCTACGCGAAAGCGCGGC ((..(((....)))..)) | -16.1 | 51
56 | GTCATGGGAAACCACGAC (((.(((....))).))) | -31.9 | 39.9
57 | GTCCAACCGAAAGGTGAC (((..(((....)))))) | -16.3 | 37.2
58 | GAGACGGCGAAAGCCCTC (((..(((....)))))) | -6.29 | 34.5
59 | GTTACGGGAAACCGTAAC (((((((....))))))) | -46 | 60.5
60 | GGAGACGAAAGTCCTTCC ((((((....)))..))) | -21.1 | 42.6
61 | GAACCCCCGAAAGGGTTC (((..(((....)))))) | -24 | 55
62 | GCCGGAGGAAACCCCAGC ((.((.(....).)).)) | -6.86 | 16.8
63 | GGGGTTGGAAACGATCCC (((.(.(....).).))) | -23 | 39.1
64 | GATCCCACAGGGATC ((((((...)))))) | -33.1 | 67.1
65 | GATCCTAGCAAGGATC ((((((....)))))) | -33.2 | 52.8
66 | GCTAGCGGAAACGCTGGC ((.((((....)))).)) | -33.3 | 60.3
67 | GCGAGCGGTCGC ((((....)))) | -22.4 | 52
68 | GAGCCACGAAAGTGCCTC (((.(((....))).))) | -16.9 | 42.1
69 | GTCAGTGGAAACACTGAC (((((((....))))))) | -47.6 | 64.5

Row | Sequence | folding enthalpy [1] [kcal/mol] | Tm [2] [°C]
70 | GCATCGCGAAAGCGCGGC ((..(((....)))..)) | -14.8 | 44.7
71 | GGTCTAGGAAACCAGACC (((((.(....).))))) | -35.1 | 45
72 | GACCAACGAAAGTTGTC (((.(((....)))))) | -14.5 | 40.8
73 | GACGGCGGAAACGCCATC ((.((((....)))).)) | -13.2 | 41.1
74 | AATCCGAAAGGATT (((((....))))) | -17.8 | 52
75 | GCGTAGCTACGC ((((....)))) | -12.6 | 68.1
76 | GCTCTGCGAAAGCCTAGC (((..((....))..))) | -14.7 | 36.6
77 | GATCTCGGATGAGATC ((((((....)))))) | -33.7 | 57
78 | GTGCACCGAAAGGTACAC (((.(((....))).))) | -36.5 | 53.7
79 | GCTAAACGAAAGTTCAGC (((.(((....))).))) | -28.7 | 41.4
80 | GCACGGCGAAAGCGGGGC ((.(.((....)).).)) | -31.5 | 64.9
81 | GTGCGTGGAAACATGCAC ((((.((....)).)))) | -48.5 | 58.4
82 | GGCTATCGAAAGATCGCC (((.(((....))).))) | -30.8 | 50.6
83 | GTCTACGGAAACATAGAC (((((.(....).))))) | -27.1 | 31
84 | GGCGAAGCGAAAGCTGCC (((..(((....)))))) | -17.7 | 52.8
85 | GTTCGGGCGAAAGCCAAC (((..(((....)))))) | -10.7 | 26.2
86 | GCCGTGGGAAACCGTGGC (((..((....))..))) | -28.2 | 47.4
87 | GCGCCGCGAAAGCAGGGC ((.(.((....)).).)) | -13.1 | 57.4
88 | GATTCTGGAAACAGAATC (((((((....))))))) | -43.9 | 55
89 | GCGTCGCGAAAGCCAAGC ((.(.((....)).).)) | -20.1 | 48.1
90 | GGGGTCGAAAGACGACCC ((((((....)))..))) | -19.6 | 61.8
91 | GCAAGGCGAAAGCCAAGC ((..(((....)))..)) | -13.8 | 50.1
92 | GACATTGGAAACGATGTC (((((.(....).))))) | -36.1 | 46.7
